# Experimental data collected from several papers.
# Each line is one published result; the experiments were not run side by side.
# FLT3 D835V: Receptor-type tyrosine-protein kinase FLT3 (FLT3, Homo sapiens, UniProt P36888, D835V)
# FLT3 K663Q: Receptor-type tyrosine-protein kinase FLT3 (FLT3, Homo sapiens, UniProt P36888, K663Q)
# FLT3 R834Q: Receptor-type tyrosine-protein kinase FLT3 (FLT3, Homo sapiens, UniProt P36888, R834Q)
# FLT3: Receptor-type tyrosine-protein kinase FLT3 (FLT3, Homo sapiens, UniProt P36888)
# FLT3 D835Y: Receptor-type tyrosine-protein kinase FLT3 (FLT3, Homo sapiens, UniProt P36888, D835Y)
# FLT3 D835H: Receptor-type tyrosine-protein kinase FLT3 (FLT3, Homo sapiens, UniProt P36888, D835H)
# FLT3 ITD: Receptor-type tyrosine-protein kinase FLT3 (FLT3, Homo sapiens, UniProt P36888, ITD)
# FLT3 autoinhibited: Receptor-type tyrosine-protein kinase FLT3, autoinhibited (FLT3, Homo sapiens, UniProt P36888)
# FLT3 N841I: Receptor-type tyrosine-protein kinase FLT3 (FLT3, Homo sapiens, UniProt P36888, N841I)
Compound,target,observed,method,tested at,remaining binding [%]
COc1ncc2cc3ccccc3nc2c1C#N,FLT3 D835V,cell-free assay,competition with immobilised ligand,5 µM,100
C=CC(=O)N1CCC(C(=O)NCC(=O)N2CCN(c3nc(-c4cnc(N)nc4C(F)F)nc(N4CCOCC4)n3)CC2)CC1,FLT3 K663Q,binding,competition with immobilised ligand,1 µM,100
COc1cnc(Nc2cccc(S(N)(=O)=O)c2)nc1N1CCN(c2ccccc2)CC1,FLT3 R834Q,binding,competition with immobilised ligand,1 µM,54
C[C@@H](c1ccc(-n2cnc3c(N)ncnc32)cc1)N1CCc2nn(C)c(Cc3ccccc3)c2C1=O,FLT3,binding,competition with immobilised ligand,0.1 µM,100
O=C(NCCCN1CCOCC1)c1ccc(Nc2nccc(-c3cc4ccccc4s3)n2)cc1,FLT3 D835Y,binding,competition with immobilised ligand,1 µM,18
CCN1CCN(Cc2ccc(C(=O)Nc3ccc(C)c(Oc4ccc5c(c4)CC(=O)N5)c3)cc2C(F)(F)F)CC1,FLT3 D835H,binding,competition with immobilised ligand,1 µM,100
COCCOc1nc(-c2ccc(Cl)nc2)nc2c1CN(C(=O)c1ncn3ccccc13)CC2,FLT3 D835V,cell-free assay,competition with immobilised ligand,0.1 µM,100
O=C(c1ccc(Nc2nccc(-c3cc4ccccc4s3)n2)cc1)N1CCC(N2CCCC2)CC1,FLT3 ITD,binding,competition with immobilised ligand,1 µM,46
CN1CCN(c2ccc(Nc3nccc(-c4cccc([N+](=O)[O-])c4)n3)cc2C(F)(F)F)CC1,FLT3 R834Q,binding,,10 µM,3.7
c1cncc(-c2cccc(Nc3nccc(NC4CCCCC4)n3)c2)c1,FLT3 K663Q,binding,competition with immobilised ligand,10 µM,1.1
O=C(c1ccc(Nc2ncc(Cl)c(-c3ccc(Cl)s3)n2)cc1)N1CCC(N2CCCC2)CC1,FLT3 ITD,binding,competition with immobilised ligand,1 µM,0.35
CC1CCCN1c1nccc(-c2cnn3ncccc23)n1 (stereo not drawn),FLT3 K663Q,binding,,1 µM,100
CCCCN(CCCC)C(=O)CN1C[C@@H](c2cc(OC)c3c(c2)OCO3)[C@H](C(=O)O)[C@H]1CC(C)(C)CCC,FLT3 D835Y,cell-free assay,competition with immobilised ligand,1 µM,75.2
O=C(c1ccc(Nc2ncc(Cl)c(-c3cc4ccccc4s3)n2)cc1)N1CCC(N2CCCC2)CC1,FLT3 autoinhibited,binding,competition with immobilised ligand,1 µM,27
CO[C@H]1CC[C@H](CNc2ccc(S(=O)(=O)NC(=O)c3ccc(N4CCN(CC5=C(c6ccc(Cl)cc6)CC(C)(C)CC5)CC4)cc3Oc3cnc4[nH]ccc4c3)cc2[N+](=O)[O-])CC1,FLT3,cell-free assay,competition with immobilised ligand,1 µM,100
COc1ccnn2ncc(-c3ccnc(N(C)C)n3)c12,FLT3 N841I,binding,,1 µM,100
O=C(NCCCN1CCOCC1)c1ccc(Nc2ncc(Cl)c(-c3ccc(Cl)s3)n2)cc1,FLT3 N841I,binding,competition with immobilised ligand,1 µM,0.6
Cc1cnn2ncc(-c3ccnc(N(C)C)n3)c2c1,FLT3 N841I,binding,,1 µM,100
Cc1cnc(Nc2ccc(C(=O)N3CCC(N4CCCC4)CC3)cc2)nc1-c1cc2ccccc2s1,FLT3 ITD,binding,competition with immobilised ligand,1 µM,6.6
CC1=C(C#N)C(c2ccc3c(c2)c(NC(=O)c2ccccc2C)nn3C)C(C#N)=C(C)N1,FLT3 K663Q,cell-free assay,competition with immobilised ligand,1 µM,100
O=C(NCC1CCOCC1)c1n[nH]cc1NC(=O)c1c(F)cccc1F,FLT3 R834Q,binding,competition with immobilised ligand,1 µM,77
CNC(=O)[C@@H]1CC[C@@H](n2c(-c3ccc4cnccc4c3)nc3ccc(C(=O)NCc4cccc(C(N)=O)c4)cc32)C1,FLT3 R834Q,binding,competition with immobilised ligand,1 µM,100
CN(C)c1nccc(-c2cnn3ncccc23)n1,FLT3 D835H,binding,,1 µM,100
O=C(Nc1c[nH]nc1C(=O)NC1CCNCC1)c1cc(F)cc(F)c1,FLT3 N841I,binding,competition with immobilised ligand,1 µM,100
CN1CCN(c2ccc(Nc3nccc(-c4ccccc4)n3)cc2C(F)(F)F)CC1,FLT3 R834Q,binding,,10 µM,15
COc1ccc2c(O[C@@H]3C[C@H]4C(=O)N[C@]5(C(=O)O)CC5/C=C\CCCCC[C@H](NC(=O)OC5CCCC5)C(=O)N4C3)cc(-c3csc(NC(=O)C(C)C)n3)nc2c1C (stereo partly drawn),FLT3 R834Q,cell-free assay,competition with immobilised ligand,1 µM,92
N[C@@H]1CCN(c2nccc(-c3cnn4ncccc34)n2)C1,FLT3 R834Q,binding,,1 µM,100
CCCOc1ccc([C@@H]2[C@@H](C(=O)O)[C@H](c3ccc4c(c3)OCO4)CN2CC(=O)Nc2c(CC)cccc2CC)cc1,FLT3 N841I,cell-free assay,competition with immobilised ligand,1 µM,88
C[C@H]1CCN(c2nccc(-c3cnn4ncccc34)n2)C1,FLT3 R834Q,binding,,1 µM,71
CCS(=O)(=O)c1cc2cc(C[C@@](O)(CC(C)(C)c3ccc(F)cc3C(N)=O)C(F)(F)F)[nH]c2cn1,FLT3,cell-free assay,competition with immobilised ligand,1 µM,97
COc1cnc(Nc2cccc(S(N)(=O)=O)c2)nc1N1CCN(c2ccccc2)C(=O)C1,FLT3 autoinhibited,binding,competition with immobilised ligand,1 µM,100
CO[C@@H](C)c1c(Nc2ccc([C@H](N(C)C(=O)C3CCS(=O)(=O)CC3)C(F)(F)F)cc2)cnc2cc(Cl)nn12,FLT3 K663Q,cell-free assay,competition with immobilised ligand,1 µM,100
Nc1ncc2c(n1)-c1c([nH]c3ccc(C#CC4CC4)cc13)CCCC2,FLT3 N841I,binding,competition with immobilised ligand,1 µM,89
